Data as given in ChEMBL document CHEMBL1150611, “Gaboroquinones A and B and 4'-O-demethylknipholone-4'-O-beta-D-glucopyranoside, phenylanthraquinones from the roots of Bulbine frutescens” (J Nat Prod, 2002).
In brackets after ≈: the same amount, converted by molar mass.

Assays:
[1] = tested on: Trypanosoma brucei rhodesiense; test: Trypanocidal activity against Trypanosoma brucei rhodesiense STIB 900 after 72 hrs; type: functional, organism-based
[2] = tested on: L6; test: Cytotoxicity against rat L6 cells after 4 days; type: cell-based; details: L6, 96 h
How it was run: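 Mammalian-cell cytotoxicity was tested up to a highest concentration of 90 µg mL-1.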

[3] = tested on: Trypanosoma cruzi; test: Trypanocidal activity against trypomastigotes of Trypanosoma cruzi Tulahuen C2C4 infected in rat L6 cells after 4 days; type: functional, organism-based; details: L6, 96 h
[4] = tested on: Plasmodium falciparum; test: Antiplasmodial activity against chloroquine and pyrimethamine-resistant Plasmodium falciparum K1 infected human erythrocytes after 48 hrs by [3H]hypoxanthine uptake; type: functional, organism-based
How it was run: (§1)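 Top test concentration was 5.0 µg mL-1.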

[5] = tested on: Plasmodium falciparum; test: Antiplasmodial activity against multi drug-sensitive Plasmodium falciparum NF54 infected human erythrocytes after 48 hrs by [3H]hypoxanthine uptake; type: functional, organism-based; how it was run: as §1

Structure (SMILES) | IC50 [1] [µg/mL] | MIC [2] [µg/mL] | IC50 [3] [µg/mL] | IC50 [4] [µg/mL] | IC50 [5] [µg/mL]
CC(=O)c1c(O[C@@H]2O[C@H](CO)[C@@H](O)[C@H](O)[C@H]2O)cc(O)c(-c2c(C)cc(O)c3c2C(=O)c2cccc(O)c2C3=O)c1O [BULBINELONESIDE D] | 0.7 (≈ 1.2 µM) | 90 (≈ 155 µM) | 6.8 (≈ 11.7 µM) | 0.41 (≈ 0.704 µM) | 0.43 (≈ 0.738 µM)
COc1c(C(C)=O)c(O)cc(O)c1-c1c(CO)cc(O)c2c1C(=O)c1cccc(O)c1C2=O [GABOROQUINONE A] | 5.1 (≈ 11.3 µM) | > 90 | 33.1 (≈ 73.5 µM) | 4.8 (≈ 10.7 µM) | 4.2 (≈ 9.33 µM)
COc1cc(O)c(-c2c(CO)cc(O)c3c2C(=O)c2cccc(O)c2C3=O)c(O)c1C(C)=O [GABOROQUINONE B] | 45.5 (≈ 101 µM) | > 90 | > 90 | > 5 | > 5
COc1cc(O)c(-c2c(C)cc(O)c3c2C(=O)c2cccc(O)c2C3=O)c(O)c1C(C)=O [KNIPHOLONE] | 9.3 (≈ 21.4 µM) | 33 (≈ 76 µM) | 7.6 (≈ 17.5 µM) | 0.67 (≈ 1.54 µM) | 0.91 (≈ 2.09 µM)
